Measurements pooled from the literature.
Compare with care: the assays were run in different laboratories.
Target: Histamine H1 receptor (HRH1, Homo sapiens, UniProt P35367)
Technique: radioligand

`CN(C)CCOC1c2ccccc2CCc2ccccc21` gave a Ki of 1.26 nM (cell-free assay).
`O=C1CCCc2cc(OCc3ccc(OCCCN4CCCCC4)cc3)ccc21` has a Ki of 1970 nM (ligand displacement; cell membranes).
`O=C1NC(=O)C(c2ccccc2)(c2ccc(OCCCN3CCCCC3)cc2)N1` (centres unmarked) gave a Ki of 6150 nM (ligand displacement; cell membranes).
With `CN(C)c1ccc(/C=C/C=C2\CCc3cc(OCc4ccc(OCCCN5CCCCC5)cc4)ccc3C2=O)cc1` the Ki was 1370 nM (ligand displacement; cell membranes).
For `N#Cc1cc(Cn2c(N3CCCC3)nc3ccccc32)ccc1F`, the Ki was 2570 nM (cell-free assay).
With `CN1CCC(=C2c3ccccc3CCc3ccccc32)CC1` the Ki was 0.251 nM (cell-free assay).
With `CN(C)c1ccc(/C=C/C=C2\CCc3cc(OCCCN4CCCCC4)ccc3C2=O)cc1` the Ki was 881 nM (ligand displacement; cell membranes).
For `Clc1ccc(CCCOCCCN2CCCCC2)cc1`, the Ki was > 10000 nM (ligand displacement; cell membranes).
The Ki of `CN(C)c1ccc(/C=C/C=C2\CCc3ccc(OCc4ccc(OCCCN5CCCCC5)cc4)cc3C2=O)cc1` is reported as 1840 nM (ligand displacement; cell membranes).
`Cc1nc2cc(OCCCCN3CCN(c4cccc(Cl)c4Cl)CC3)ccc2s1` gave a Ki of 57 nM (ligand displacement).
`CN(C)CCOC1c2ccccc2C=Cc2ccccc21` has a Ki of 0.316 nM (cell-free assay).
`CC(C)c1nc2cc(OCCCCN3CCN(c4cccc5c4OCCO5)CC3)ccc2s1` gave a Ki of 52 nM (ligand displacement).
With `CN1CCN(C2c3ccccc3C=Cc3ccccc32)CC1` the Ki was 2 nM (cell-free assay).
`CCCCN1CCC(COC(=O)c2ccc(N)c(OCF)c2)CC1` has a Ki of > 10000 nM (cell-free assay).
